ChEMBL document CHEMBL4406863, “Effective Virtual Screening Strategy toward heme-containing proteins: Identification of novel IDO1 inhibitors” (Eur J Med Chem, 2019)
The source made the active and inactive calls. The rule behind the calls is not given here.

Assays:
[1] = target: Indoleamine 2,3-dioxygenase 1 (Homo sapiens, UniProt P14902); assay: Inhibition of IDO1 in IFN-gamma stimulated human HeLa cells assessed as reduction in kynurenine production using L-tryptophan as substrate incubated for 24 hrs; assay type: cell-based
[2] = Cytotoxicity against human HeLa cells assessed as survival rate at 30 uM incubated for 24 hrs by MTT assay relative to control; assay type: cell-based; conditions: read-out: Activity
[3] = target: Indoleamine 2,3-dioxygenase 1 (Mus musculus) (UniProt P28776); assay: Reversal of IDO1-mediated immunosuppression in mouse CT26 co-cultured with T-cells assessed as ConA- stimulated differentiation of Treg cells at 0.3 uM measured after 48 hrs by FOXP3-APC based flow cytometry analysis (reference value: 11.4 %)
HeLa = assay: Effect on IDO1 expression in IFN-gamma-stimulated human HeLa cells at 3 times IDO1 IC50 for 24 hrs by western blot analysis; assay type: functional, cell-based
Procedure, shortened: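 HeLa cells (2 × 10^5/well) exposed to human IFN-γ 100 ng/mL with or without compound for 24 h. Lysis in 50 mM Tris-HCl pH 8.0 with detergents and protease inhibitors, then 10% SDS-PAGE and PVDF transfer. Membrane blocked with 5% milk and probed with anti-IDO antibody and HRP secondary; band intensity quantified.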

[4] = target: Indoleamine 2,3-dioxygenase 1 (Mus musculus) (UniProt P28776); assay: Reversal of IDO1-mediated immunosuppression in mouse CT26 co-cultured with T-cells assessed as increase in T cell proliferation measured after 48 hrs by MTT assay
Procedure, shortened: (§1)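 CT26 cells (1 × 10^5/well) exposed to compound ([…]) in medium with […] for 48 h. BALB/c splenic T cells resuspended in a 1:1 mix of this supernatant and RPMI/10% FBS with […] for 48 h. IFN-γ measured by ELISA; proliferation by MTT (1 mg/mL, 4 h, 37 °C, DMSO, 570 nm). Three replicate wells, mean ± SEM.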

[5] = target: Tryptophan 2,3-dioxygenase (Homo sapiens) (UniProt P48775); assay: Inhibition of IFN-gamma-induced human TDO2 transfected in HeLa cells at 10 times IDO1 IC50 concentration using L-tryptophan as substrate incubated for 24 hrs relative to control; assay type: cell-based
Procedure, shortened: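 HeLa cells transfected for 24 h with a human TDO2 plasmid, then reseeded at 5 × 10^3/well. After 6 h, IFN-γ and compounds added in medium with […] for 24 h. Supernatant treated with 6.1 N TCA at 50 °C for 30 min and centrifuged; kynurenine read with p-dimethylaminobenzaldehyde at 480 nm.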

Mus musculus [6] = assay: Induction of apoptosis in BALB/c mouse xenografted with CT26 cells at 50 mg/kg via oral gavage for 17 days by TUNEL assay; assay type: functional, organism-based
Procedure, shortened: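 TUNEL staining of tumor sections from the 17-day CT26/BALB/c study. Apoptotic nuclei scored by fluorescence microscopy under a FITC filter (green).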

Mus musculus [7] = assay: Induction of apoptosis in BALB/c mouse xenografted with CT26 cells assessed as nuclear chromatin margination at 50 mg/kg via oral gavage for 17 days by H&E staining based analysis; assay type: functional, organism-based
Procedure, shortened: (§2)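 Tumor tissue from the 17-day CT26/BALB/c gavage study stained with hematoxylin and eosin. Nuclei, cytoplasm and cell morphology assessed by microscopy.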

Mus musculus [8] = assay: Induction of apoptosis in BALB/c mouse xenografted with CT26 cells assessed as decrease in PCNA expression at 50 mg/kg via oral gavage for 17 days by immunohistochemistry analysis; assay type: functional, organism-based
Procedure, shortened: (§3)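 Paraffin sections of CT26 tumors from the 17-day BALB/c study. Sections deparaffinized, rehydrated and treated with 2% H2O2. Blocked with 3% goat serum, then incubated 2 h at room temperature with the specific primary antibody. Detection with streptavidin-HRP for 40 min and DAB, hematoxylin counterstain, microscopic imaging.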

[9] = target: Indoleamine 2,3-dioxygenase 1 (Mus musculus) (UniProt P28776); assay: Reversal of IDO1-mediated immunosuppression in mouse CT26 co-cultured with T-cells assessed as increase in IFN-gamma production measured after 48 hrs by ELISA relative to control; procedure, shortened: as §1
Mus musculus [10] = assay: Increase in Granzyme B expression in BALB/c mouse xenografted with CT26 cells at 50 mg/kg via oral gavage for 17 day by immunohistochemical analysis; assay type: functional, organism-based; procedure, shortened: as §3
[11] = Toxicity in BALB/c mouse xenografted with mouse CT26 cells assessed as effect on body weight at 50 mg/kg, po via gavage for 17 days and measured at day 17; assay type: organism-based; conditions: in vivo, 408 h
Mus musculus [12] = assay: Decrease in FOXP3-postive T cells in BALB/c mouse xenografted with CT26 cells at 50 mg/kg via oral gavage for 17 day by immunohistochemical analysis; assay type: functional, organism-based; procedure, shortened: as §3
Mus musculus [13] = assay: Induction of apoptosis in BALB/c mouse xenografted with CT26 cells assessed as cell shrinkage at 50 mg/kg via oral gavage for 17 days by H&E staining based analysis; assay type: functional, organism-based; procedure, shortened: as §2
Mus musculus [14] = assay: Increase in IFN-gamma expression in BALB/c mouse xenografted with CT26 cells at 50 mg/kg via oral gavage for 17 day by immunohistochemical analysis; assay type: functional, organism-based; procedure, shortened: as §3
CT26 [15] = assay: Antitumor activity against mouse CT26 cells xenografted in BALB/c mouse assessed as decrease in tumour growth at 50 mg/kg, po via gavage for 17 days by vernier caliper method; assay type: functional, organism-based
Mus musculus [16] = assay: Induction of apoptosis in BALB/c mouse xenografted with CT26 cells assessed as nuclear chromatin condensation at 50 mg/kg via oral gavage for 17 days by H&E staining based analysis; assay type: functional, organism-based; procedure, shortened: as §2
CT26 [17] = assay: Antitumor activity against mouse CT26 cells xenografted in immunodeficient BALB/c nude mouse assessed as reduction in tumour growth at 50 mg/kg, po via gavage for 10 days by vernier caliper method; assay type: functional, organism-based
Procedure, shortened: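 BALB/c nude mice carrying subcutaneous CT26 tumors (1 × 10^6 cells, armpit). Randomized 3 days post-implant into vehicle or treatment groups (n = 6). Oral gavage given on days 1–10; 5-Fu served as reference. Tumor volume and body weight recorded, and tumors weighed after sacrifice.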

Mus musculus [18] = assay: Increase in infiltrating CD8-positive T cells in BALB/c mouse xenografted with CT26 cells at 50 mg/kg via oral gavage for 17 day by immunohistochemical analysis; assay type: functional, organism-based; procedure, shortened: as §3
CT26 [19] = assay: Antitumor activity against mouse CT26 cells xenografted in BALB/c mouse assessed as decrease in tumour weight at 50 mg/kg, po via gavage for 17 days by vernier caliper method relative to control; assay type: functional; conditions: 408 h

Indoleamine 2,3-dioxygenase 1, sequence (P14902 whole entry): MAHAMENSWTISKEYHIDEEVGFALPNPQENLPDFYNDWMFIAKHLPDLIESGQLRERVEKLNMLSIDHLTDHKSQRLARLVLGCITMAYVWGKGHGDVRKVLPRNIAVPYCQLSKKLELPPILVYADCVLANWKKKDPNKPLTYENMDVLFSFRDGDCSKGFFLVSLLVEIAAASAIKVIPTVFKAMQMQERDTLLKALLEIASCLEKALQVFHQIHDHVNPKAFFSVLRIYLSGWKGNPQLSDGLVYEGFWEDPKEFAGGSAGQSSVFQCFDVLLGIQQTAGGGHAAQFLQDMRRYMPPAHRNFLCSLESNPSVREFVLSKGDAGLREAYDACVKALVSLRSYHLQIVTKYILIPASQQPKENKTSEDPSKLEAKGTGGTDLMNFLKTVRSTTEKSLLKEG
Tryptophan 2,3-dioxygenase (Homo sapiens), sequence (P48775 whole entry, looked up): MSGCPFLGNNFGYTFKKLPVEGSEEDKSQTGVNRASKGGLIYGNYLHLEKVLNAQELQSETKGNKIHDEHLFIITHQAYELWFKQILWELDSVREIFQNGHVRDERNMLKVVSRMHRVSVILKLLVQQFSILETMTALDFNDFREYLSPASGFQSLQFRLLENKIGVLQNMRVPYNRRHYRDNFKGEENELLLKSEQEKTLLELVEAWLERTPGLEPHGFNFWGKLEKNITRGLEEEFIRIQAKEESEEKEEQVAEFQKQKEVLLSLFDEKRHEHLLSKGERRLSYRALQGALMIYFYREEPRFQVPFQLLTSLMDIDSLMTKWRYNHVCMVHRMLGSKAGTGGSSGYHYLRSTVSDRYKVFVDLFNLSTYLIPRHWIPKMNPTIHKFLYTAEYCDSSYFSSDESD
Indoleamine 2,3-dioxygenase 1 (Mus musculus), sequence (P28776 whole entry, looked up): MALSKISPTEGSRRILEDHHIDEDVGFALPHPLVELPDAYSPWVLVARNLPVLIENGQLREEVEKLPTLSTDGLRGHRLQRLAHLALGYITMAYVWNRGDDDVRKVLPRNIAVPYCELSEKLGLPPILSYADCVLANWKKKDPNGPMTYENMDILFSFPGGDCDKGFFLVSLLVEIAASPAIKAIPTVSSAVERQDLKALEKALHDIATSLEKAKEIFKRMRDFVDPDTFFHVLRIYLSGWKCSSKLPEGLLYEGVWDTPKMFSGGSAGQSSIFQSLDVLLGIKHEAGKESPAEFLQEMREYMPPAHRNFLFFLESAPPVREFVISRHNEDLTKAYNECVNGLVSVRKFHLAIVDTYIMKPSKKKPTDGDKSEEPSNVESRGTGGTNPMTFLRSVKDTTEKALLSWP

Row | SMILES | IC50 [1] [µM] | viability at 24 h, 30 µM [2] [%] | further results
1 | CCC(Nc1ccc(Cl)cc1C)C(=O)N/N=C/c1c(O)ccc2ccccc12 (centres undefined) | 2.1 | 105 | Activity [3]: 6.7%; Activity (HeLa): inactive; Activity [4]: Active
2 | OC(CC1c2ccccc2-c2cncn21)C1CCCCC1 (centres undefined) |  |  | inhibition [5]: < 20%
3 | Fc1ccc(C2=Nn3c(CNc4ccc5c(c4)OCO5)nnc3SC2)cc1 |  | 100 | 
4 | Cc1ccc(NCc2nnc3n2N=C(c2ccc(Cl)cc2)CS3)cc1 |  | 100 | 
5 | O=C(Cc1ccccc1)N/N=C/c1c(O)ccc2cc([N+](=O)[O-])ccc12 | 4.8 | 108 | inhibition [5]: < 20%; Activity (HeLa): inactive
6 | NS(=O)(=O)NCCNc1nonc1/C(=N/O)Nc1ccc(F)c(Br)c1 |  |  | inhibition [5]: < 20%
7 | CCC(Nc1ccc(Cl)cc1C)C(=O)N/N=C/c1ccccc1 (centres undefined) |  |  | Activity (Mus musculus [6]): Active; Activity (Mus musculus [7]): Active; Activity (Mus musculus [8]): Active; fold change (FC) [9]: 2; Activity (Mus musculus [10]): Active; Activity [11]: Non-Toxic; Activity [3]: 5.9%; Activity (Mus musculus [12]): Active; Activity (Mus musculus [13]): Active; Activity (Mus musculus [14]): Active; inhibition (CT26 [15]): Active; inhibition [5]: < 20%; Activity (HeLa): inactive; Activity (Mus musculus [16]): Active; Activity (CT26 [17]): inactive; Activity (Mus musculus [18]): Active; inhibition in vivo at 50 mg/kg (CT26 [19]): 36%; Activity [4]: Active
8 | Cc1ccc(OCC(=O)N/N=C/c2c(O)ccc3ccccc23)c(C)c1 | > 30 | 80 | 
9 | CN(C)c1ccc(/C=C(/NC(=O)c2ccccc2Cl)C(=O)N/N=C/c2c(O)ccc3ccccc23)cc1 |  | 66 | 
10 | CCC(Nc1ccc(Cl)cc1C)C(=O)N/N=C/c1cccc2ccccc12 (centres undefined) | 2.2 |  | 
11 | Cc1ccccc1NC(=O)c1cc2ccccc2c(/C=N/Nc2nc3ccccc3s2)c1O |  | 101 | 

Continued, in another order:

Row | IC50 [1] [µM] | SMILES | viability at 24 h, 30 µM [2] [%] | further results
12 | > 30 | COc1ccccc1N(CC(=O)N/N=C/c1c(O)ccc2ccccc12)S(C)(=O)=O | 89 | 
13 | > 30 | O=C(Cn1cnc2scc(-c3ccc(F)cc3)c2c1=O)NC(=O)NCc1ccccc1 | 100 | 
14 | > 30 | COc1ccc(CC(=O)N/N=C/c2c(O)ccc3ccccc23)cc1 | 91 | 
15 | 10.3 | O=C(Cc1ccc([N+](=O)[O-])cc1)N/N=C/c1c(O)ccc2ccccc12 | 106 | 
16 | 20.6 | COc1cccc(NCc2nnc3n2N=C(c2ccc(Br)cc2)CS3)c1 | 101 | 
17 | 12.4 | O=C(Cn1cnc2scc(-c3ccc(Cl)cc3)c2c1=O)NCc1ccco1 | 108 | 
18 | 11.3 | COc1ccccc1C(=O)N/N=C/c1c(O)ccc2ccccc12 | 100 | 
19 | > 30 | CCOc1ccc(NCc2nnc3n2N=C(c2cccs2)CS3)cc1 | 101 | 
20 | 20.1 | Cc1ccc(-c2csc3ncn(CC(=O)Nc4cccc5ccccc45)c(=O)c23)cc1 | 99 | 
